Measured values of several laboratories.
PPO3: PPO3 (Agaricus bisporus, UniProt C7FF04)
HDAC2: Histone deacetylase 2 (HDAC2, Homo sapiens, UniProt Q92769)
PFF0160c: Dihydroorotate dehydrogenase (quinone), mitochondrial (PFF0160c, Plasmodium falciparum, UniProt Q08210)
MEP1A: Meprin A subunit alpha (MEP1A, Homo sapiens, UniProt Q16819)
AURKB: Aurora kinase B (AURKB, Homo sapiens, UniProt Q96GD4)
PDE5A: cGMP-specific 3',5'-cyclic phosphodiesterase (PDE5A, Homo sapiens, UniProt O76074)
KDM1A: Lysine-specific histone demethylase 1A (KDM1A, Homo sapiens, UniProt O60341)
PARP1: Poly [ADP-ribose] polymerase 1 (PARP1, Homo sapiens, UniProt P09874)

SMILES	target	effect on	action	method	setting	IC50 [µM]
Cc1ccc(C(C)C)cc1NC(=O)COC(=O)/C=C/c1ccc(Cl)cc1	PPO3	enzyme activity	inhibitor			16.7
CCCON(Cc1ccc(C(=O)NO)cc1)C(=O)Nc1ccccc1	HDAC2	enzyme activity	inhibitor	fluorescence		1.42
CCCCC[C@H](O)/C=C/[C@H]1[C@@H]2CO[C@@H](C2)[C@@H]1C/C=C\CCCC(=O)O	Thromboxane A2 receptor (TBXA2R, Homo sapiens, UniProt P21731)	ligand displacement		radioligand		0.013
CC1Cc2ccccc2N1C(=O)NCCCCN(C)[C@@H]1Cc2cccc3[nH]c(=O)n(c23)C1 (mixture of isomers)	5-hydroxytryptamine receptor 2A (HTR2A, Homo sapiens, UniProt P28223)	ligand displacement		radioligand		4.12
Cc1cc(Nc2ccc(C(F)(F)F)cc2)n2nc(OCCN(C)C)nc2n1	PFF0160c	enzyme activity	inhibitor			> 10
Cc1ccc(C(C)C)cc1NC(=O)COC(=O)c1ccc(O)c(O)c1	PPO3	enzyme activity	inhibitor			11
O=C(CCN(Cc1ccncc1)Cc1ccc(Cl)c(O)c1F)NO	MEP1A	enzyme activity	inhibitor			0.646
COc1ccc([C@@H]2CN(C(=O)[C@@H](O)CO)C[C@@]2(C)[C@@H](C)O)cc1OC1CN(c2ccc(C)cn2)C1	3',5'-cyclic-AMP phosphodiesterase 4A (PDE4A, Homo sapiens, UniProt P27815)	enzyme activity	inhibitor			9e-05
Cc1cc(Nc2cccc(Cl)c2)n2nc(CN(C)C)nc2n1	PFF0160c	enzyme activity	inhibitor			> 10
Cc1cnc(-c2ccc(-c3ccc(NC(=O)Nc4c(F)cc(F)cc4F)cc3F)c3c2C(=O)NC3)[nH]1	AURKB	enzyme activity	inhibitor			0.0037
CN1C(=O)c2c(nn(Cc3ccc(-c4cccc(F)n4)cc3)c2Nc2ccccc2)N2C1=N[C@@H]1CCC[C@@H]12	PDE5A	enzyme activity	inhibitor			> 0.1
C#CCSc1nc(Sc2nnnn2-c2cccnc2)c2nnn(Cc3ccccc3Cl)c2n1	KDM1A	enzyme activity	inhibitor	fluorescence		0.127
O=C(O)CCCC(=O)N1CCN(C(=O)c2cc(Cc3n[nH]c(=O)c4ccccc34)ccc2F)CC1	PARP1	enzyme activity	inhibitor			0.0067
CCC[C@H](NC(=O)C1CN(C)C1)c1ncc(-c2cc3ccccc3nc2OC)[nH]1	HDAC2	enzyme activity	inhibitor	fluorescence		0.75
CC(C)(C)N1C(=O)[C@H]2Cc3c([nH]c4ccccc34)[C@H](c3cccnc3)N2C1=O	PDE5A	enzyme activity	inhibitor	FP		4.75
COc1ccc(N=Nc2c(N)nc(N)nc2Cl)cc1	PPO3	enzyme activity	inhibitor	absorbance		28
COc1ccc(C2=NN(C3CCCCCC3)C(=O)[C@@H]3CC=CC[C@H]23)cc1-c1ccc(C(N)=O)cc1 (relative stereo)	PDE5A	enzyme activity	inhibitor			> 10
CCN1C(=O)[C@H]2Cc3c([nH]c4ccccc34)[C@H](c3ccc(OC)c(OC)c3)N2C1=O	PDE5A	enzyme activity	inhibitor	FP		7
CNc1cc(Nc2ccc(C(F)(F)F)cc2)n2ncnc2n1	PFF0160c	enzyme activity	inhibitor			7.4
CCCCc1ccc(-c2ccc(-c3cc(C(=O)O)c4ccc(OC)cc4n3)o2)cc1	Eukaryotic initiation factor 4A-I (EIF4A1, Homo sapiens, UniProt P60842)	ATPase activity	inhibitor	absorbance		> 150
Cc1cc(Nc2ccc(C(F)(F)F)cc2)n2nc(OCCN)nc2n1	PFF0160c	enzyme activity	inhibitor			> 10

SMILES	target	effect on	action	method	setting	IC50 [µM]
Cc1ccc(C(C)C)cc1NC(=O)COC(=O)/C=C/c1ccccc1	PPO3	enzyme activity	inhibitor			0.78
CC(C)C[C@H]1CC(=O)N2CCC[C@H]2C(=O)N[C@@H](CCCCCC(=O)NO)C(=O)N[C@@H](Cc2c[nH]c3ccccc23)C(=O)N1	HDAC2	enzyme activity	inhibitor			0.0035
COC(=O)[C@@H]1Cc2c([nH]c3ccccc23)[C@H](c2cccnc2)N1	PDE5A	enzyme activity	inhibitor	FP		> 10
O=C(CCN(Cc1ccc2c(c1)OCO2)Cc1ccc(Cl)c(O)c1F)NO	MEP1A	enzyme activity	inhibitor			0.159
N[C@@]1(C(=O)O)CC[C@]12CC[C@H]2C(=O)O	Glutamate racemase (Helicobacter pylori J99, UniProt Q9ZLT0)	enzyme activity	inhibitor			18000
CCN1C(=O)[C@@H]2Cc3c([nH]c4ccccc34)[C@@H](c3cccnc3)N2C1=O	PDE5A	enzyme activity	inhibitor	FP		0.15
CNCCc1nc2nc(C)cc(Nc3cccc(Cl)c3)n2n1	PFF0160c	enzyme activity	inhibitor			> 10
COc1cc2c(cc1OC)-c1c/c(=N\c3c(C)cc(C)cc3C)n(C)c(=O)n1CC2	PDE5A	enzyme activity	inhibitor	FP		3.4
CNCCOc1nc2nc(C)cc(Nc3ccc(S(F)(F)(F)(F)F)cc3)n2n1	PFF0160c	enzyme activity	inhibitor			> 10
CCCSc1nc(Sc2nncs2)c2nnn(CCO)c2n1	KDM1A	enzyme activity	inhibitor	fluorescence		1.05
Cc1cc(Nc2cccc(Cl)c2)n2nc(OCCN)nc2n1	PFF0160c	enzyme activity	inhibitor			> 10
N#CC(C(=O)c1ccc(Cl)cc1Cl)=C1NC(=O)c2ccc(OCc3ccc4c(c3)OCO4)cc2N1	Cytoplasmic dynein 1 heavy chain 1 (DYNC1H1, Homo sapiens, UniProt Q14204)	ATPase activity	inhibitor			130
CNCCc1nc2nc(C)cc(Nc3ccc(Cl)cc3)n2n1	PFF0160c	enzyme activity	inhibitor			> 10
Cc1cnc(Nc2ccc(N3CCN(C)CC3)cc2)nc1Nc1cccc(S(=O)(=O)NC(C)(C)C)c1	AURKB	enzyme activity	inhibitor	mobility shift		0.033
COC(=O)[C@H]1Cc2c([nH]c3ccccc23)[C@@H](c2ccc(OC)c(OC)c2)N1C(=O)CCl	PDE5A	enzyme activity	inhibitor	FP		> 10
Cc1cc(Nc2ccc(Cl)cc2)n2nc(CN)nc2n1	PFF0160c	enzyme activity	inhibitor			> 10
Nc1nc(N)c(N=Nc2ccccc2[N+](=O)[O-])c(Cl)n1	PPO3	enzyme activity	inhibitor	absorbance		24.7
O=C1[C@H]2Cc3c([nH]c4ccccc34)[C@@H](c3cccnc3)N2C(=O)N1c1ccc(Cl)cc1	PDE5A	enzyme activity	inhibitor	FP		4.99
CCOCc1nc(O)c(-c2nnc(Cc3ccc(Cl)cn3)o2)c(O)c1-c1c(OC)cccc1OC	Adenosine receptor A2a (ADORA2A, Homo sapiens, UniProt P29274)	ligand displacement		radioligand		> 30
CCCS(=O)(=O)Nc1ccc(F)c(C(=O)c2c[nH]c3ncc(Cl)cc23)c1F	Serine/threonine-protein kinase A-Raf (ARAF, Homo sapiens, UniProt P10398)	enzyme activity	inhibitor		lysate	0.022
O=C(NC1CC2(C1)CN(C(=O)c1cc3ccccc3c(=O)[nH]1)C2)c1c[nH]nn1	PARP1	enzyme activity	inhibitor			1.28
